Experimental data as given in ChEMBL document CHEMBL4411269, “Required Immunoproteasome Subunit Inhibition Profile for Anti-Inflammatory Efficacy and Clinical Candidate KZR-616 ((2 S,3 R)- N-(( S)-3-(Cyclopent-1-en-1-yl)-1-(( R)-2-methyloxiran-2-yl)-1-oxopropan-2-yl)-3-hydroxy-3-(4-methoxyphenyl)-2-(( S)-2-(2-morpholinoacetamido)propanamido)propenamide)” (J Med Chem, 2018).
Activity calls are given as the source filed them. The rule behind the calls is not given here.

Assays:
[1] = Clearance in Balb/c mouse at 2 mg/kg, iv; type: ADME, organism-based; conditions: in vivo
How it was run: (§1)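 Female BALB/c mice aged 7−8 weeks, given 2 mg/kg iv in 25% PEG300/WFI. Cardiac blood taken at 2, 5, 10, 20, 30, 60 and 120 min postdose into sodium heparin and processed to plasma (n = 3/time point). Proteins precipitated with acetonitrile; drug measured by LC−MS/MS. Noncompartmental analysis of mean concentrations at nominal times and target doses.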

Mus musculus [2] = test: In vivo inhibition of proteosome beta 5 in Balb/c mouse kidney at 5 mg/kg, iv followed by dosing repeat on day 6, 8, 11, 13 and 15 and measured on 1 hr post last dose; type: functional, organism-based
How it was run: (§2)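 BALB/c mice dosed iv bolus in 10% sulfobutyl ether−β-cyclodextrin/10 mM sodium citrate pH 3.5; tissues taken 1 h after administration. Splenocytes strained and red cells lysed; kidney frozen, then bead-homogenized. Hypotonic lysate (20 mM Tris pH 8, 5 mM EDTA) at 1 mg/mL (spleen) or 5 mg/mL (kidney) run in the ProCISE active-site ELISA. Background-subtracted, protein-normalized activity relative to vehicle animals; n = 3.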

[3] = Toxicity in Balb/c mouse assessed as effect on cage-side observations at 5 mg/kg, iv followed by dosing repeat on day 6, 8, 11, 13 and 15 and measured until day 18; type: organism-based; conditions: in vivo
PBMC [4] = test: Antiinflammatory activity in human PBMC assessed as reduction in LPS-stimulated TNF-alpha expression at 500 nM preincubated for 1 hr followed by LPS stimulation measured after 24 hrs by ELISA; type: functional, cell-based
How it was run: (§3)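 Cryopreserved healthy-donor PBMC in RPMI 1640 with 5% heat-inactivated FBS, 250 000 cells/well. Compound (0.1% DMSO final) for 1 h at 37 °C, 5% CO2, then 4 washes with medium. Stimulated with 1 μg/mL LPS for 24 h; supernatant TNFα, IL-6 and IL-12/23p40 by electrochemiluminescent immunoassay. Mean level relative to DMSO controls, n = 6.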

Mus musculus [5] = test: In vivo inhibition of LMP7 in Balb/c mouse splenocytes at 5 mg/kg, iv followed by dosing repeat on day 6, 8, 11, 13 and 15 and measured on 1 hr post last dose; type: functional, organism-based; how it was run: as §2
[6] = target: T1, Proteasome subunit beta type-9 (Homo sapiens) (UniProt P28065); conditions: 500 nM
T1 sequence (whole entry): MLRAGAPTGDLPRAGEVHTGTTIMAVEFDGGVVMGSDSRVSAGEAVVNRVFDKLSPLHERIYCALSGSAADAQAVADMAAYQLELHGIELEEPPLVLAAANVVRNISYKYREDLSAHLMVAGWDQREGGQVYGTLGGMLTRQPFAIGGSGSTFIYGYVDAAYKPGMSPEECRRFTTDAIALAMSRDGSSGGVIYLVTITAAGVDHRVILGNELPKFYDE

[7] = Half life in Balb/c mouse at 2 mg/kg, iv; type: ADME, organism-based; conditions: in vivo; how it was run: as §1
PBMC [8] = test: Antiinflammatory activity in human PBMC assessed as reduction in LPS-stimulated p40 subunit of […] expression at 500 nM preincubated for 1 hr followed by LPS stimulation measured after 24 hrs by ELISA; type: functional, cell-based; how it was run: as §3
PBMC [9] = test: Cytotoxicity in human PBMC assessed as reduction in cell viability at 500 nM relative to control; type: cell-based; conditions: 0.5 µM
[10] = target: T2, Proteasome subunit beta type-10 (Homo sapiens) (UniProt P40306); test: Inhibition of MECL1 in human PBMC at 500 nM by ELISA
T2 sequence (whole entry): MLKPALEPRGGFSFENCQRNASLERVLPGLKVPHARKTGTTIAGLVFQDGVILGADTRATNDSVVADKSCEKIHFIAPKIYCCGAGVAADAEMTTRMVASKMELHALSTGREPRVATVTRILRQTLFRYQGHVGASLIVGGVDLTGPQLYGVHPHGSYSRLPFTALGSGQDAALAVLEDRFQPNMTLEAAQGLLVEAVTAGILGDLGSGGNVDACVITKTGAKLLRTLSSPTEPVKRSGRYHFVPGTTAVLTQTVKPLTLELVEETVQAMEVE
How it was run: (§4)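 Cryopreserved healthy-donor human PBMC in RPMI 1640 with 5% heat-inactivated FBS, exposed to compound (0.1% DMSO final) for 1 h at 37 °C, 5% CO2, then washed. Subunit-specific active-site occupancy read by ProCISE: biotinylated active-site probe binding, denaturation, streptavidin capture, subunit-specific antibody and HRP chemiluminescence. Signal normalized to protein and expressed relative to DMSO controls.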

[11] = Toxicity in Balb/c mouse assessed as change in body weight at 5 mg/kg, iv followed by dosing repeat on day 6, 8, 11, 13 and 15 and measured until day 18; type: organism-based; conditions: in vivo
Mus musculus [12] = test: In vivo inhibition of LMP2 in Balb/c mouse splenocytes at 5 mg/kg, iv followed by dosing repeat on day 6, 8, 11, 13 and 15 and measured on 1 hr post last dose; type: functional, organism-based; how it was run: as §2
PBMC [13] = test: Antiinflammatory activity in human PBMC assessed as reduction in anti-CD3/CD28 antibody-stimulated TNF-alpha expression at 500 nM preincubated for 1 hr followed by anti-CD3/CD28 antibody stimulation measured after 24 hrs by ELISA; type: functional, cell-based
How it was run: (§5)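 Healthy-donor PBMC, thawed from cryopreservation, 250 000 cells/well in RPMI 1640/5% FBS. Pretreated 1 h at 37 °C with compound alone or combined (0.1% DMSO final), washed 4 times, then stimulated 24 h with anti-CD3 and anti-CD28 antibodies. TNFα and IFNγ in supernatants by electrochemiluminescent ELISA; expressed relative to DMSO-treated controls (n = 6).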

[14] = target: T3, Proteasome subunit beta type-8 (Homo sapiens) (UniProt P28062); test: Inhibition of LMP7 in human PBMC at 500 nM by ELISA; how it was run: as §4
T3 sequence (whole entry): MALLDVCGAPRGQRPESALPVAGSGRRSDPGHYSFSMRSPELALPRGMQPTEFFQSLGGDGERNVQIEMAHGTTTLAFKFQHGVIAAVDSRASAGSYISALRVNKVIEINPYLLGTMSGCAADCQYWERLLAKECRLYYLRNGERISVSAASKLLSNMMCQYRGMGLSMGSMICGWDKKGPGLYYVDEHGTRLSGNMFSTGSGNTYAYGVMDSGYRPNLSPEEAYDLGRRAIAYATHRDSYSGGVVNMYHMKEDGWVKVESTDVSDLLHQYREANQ

PBMC [15] = test: Antiinflammatory activity in human PBMC assessed as reduction in anti-CD3/CD28 antibody-stimulated IFN-gamma expression at 500 nM preincubated for 1 hr followed by anti-CD3/CD28 antibody stimulation measured after 24 hrs by ELISA; type: functional, cell-based; how it was run: as §5
PBMC [16] = test: Antiinflammatory activity in human PBMC assessed as reduction in LPS-stimulated IL-6 expression at 500 nM preincubated for 1 hr followed by LPS stimulation measured after 24 hrs by ELISA; type: functional, cell-based; how it was run: as §3
Mus musculus [17] = test: In vivo inhibition of MECL-1 in Balb/c mouse splenocytes at 5 mg/kg, iv followed by dosing repeat on day 6, 8, 11, 13 and 15 and measured on 1 hr post last dose; type: functional, organism-based; how it was run: as §2
Mus musculus [18] = test: Antiarthritic activity in type 2 collagen antibody/LPS induced Balb/c mouse assessed as reduction in disease burden at 5 mg/kg, iv followed by dosing repeat on day 6, 8, 11, 13 and 15 and measured until day 18; type: functional, organism-based
How it was run: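 CAIA in 7−8 week old female BALB/c mice on breeder chow. Induced with 1.75 mg of a 5-antibody anti-type II collagen cocktail iv on day 0, then 25 μg LPS ip on day 3. Dosed as single iv boluses in 10% (w/v) sulfobutyl ether−β-cyclodextrin/10 mM sodium citrate (pH 3.5); vehicle-treated group included.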

C[C@]1(C(=O)[C@H](Cc2ccccc2)NC(=O)[C@H](CO)NC(=O)c2cccc(=O)[nH]2)CO1
clearance [1]: > 4.38 L/h/kg
inhibition (Mus musculus [2]): Active
Activity [3]: Non-Toxic
Activity (PBMC [4]): inactive
inhibition (Mus musculus [5]): Active
inhibition [6]: Active
half-life [7]: < 7 min
Activity (PBMC [8]): inactive
Activity (PBMC [9]): 30%
inhibition [10]: Active
Activity [11]: Non-Toxic
inhibition (Mus musculus [12]): Active
Activity (PBMC [13]): inactive
inhibition [14]: Active
Activity (PBMC [15]): inactive
Activity (PBMC [16]): inactive
inhibition (Mus musculus [17]): Active
Activity (Mus musculus [18]): inactive
